According to ChEMBL document CHEMBL1142265, “Discovery of 4-aryl-4H-chromenes as a new series of apoptosis inducers using a cell- and caspase-based HTS assay. Part 5: modifications of the 2- and 3-positions” (Bioorg Med Chem Lett, 2008):

Experiments:
[1] = Inhibition of tubulin polymerization
T47D [2] = test: Induction of apoptosis in human T47D cells assessed as caspase activation by HTS assay; type: functional, cell-based
HCT-116 [3] = test: Induction of apoptosis in human HCT116 cells assessed as caspase activation by HTS assay; type: functional, cell-based
HCT-116 [4] = test: Growth inhibition of human HCT116 cells; type: functional
In short: (§1)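 GI50 from a cell growth inhibition assay in T47D, HCT116 and SNU398 cells, run in 96-well format following an earlier protocol. Values are means of three or more experiments ± SEM.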

T47D [5] = test: Growth inhibition of human T47D cells; type: functional; in short: as §1
SNU-398 [6] = test: Growth inhibition of human SNU398 cells; type: functional; in short: as §1
SNU-398 [7] = test: Induction of apoptosis in human SNU398 cells assessed as caspase activation by HTS assay; type: functional, cell-based

SMILES	IC50 [1] [nM]	EC50 (T47D [2]) [nM]	EC50 (HCT-116 [3]) [nM]	GI50 (HCT-116 [4]) [nM]	GI50 (T47D [5]) [nM]	GI50 (SNU-398 [6]) [nM]	EC50 (SNU-398 [7]) [nM]
N#CC1=C(N)Oc2c(ccc3[nH]ccc23)C1c1ccccc1 (stereo unspecified)	3000	270					
COc1cc(C2C(C#N)=C(N)Oc3c2ccc2[nH]ccc32)cc(Br)c1OC (stereo unspecified)	500						
COc1cc(C2C(C#N)=C(NC(=O)Nc3ccccc3)Oc3cc(N(C)C)ccc32)cc(Br)c1OC (stereo unspecified)		68	84				93
COc1cc(C2C(C#N)=COc3c2ccc2c3ccn2C)cc(Br)c1OC (stereo unspecified)	< 500	29	38	6	6	4	34
COc1cc(C2C(C#N)=COc3cc(N(C)C)ccc32)cc(Br)c1OC (stereo unspecified)		65	93	51	66	17	77
COc1cc(C2C(C#N)=C(N3C(=O)CCC3=O)Oc3cc(N(C)C)ccc32)cc(Br)c1OC (stereo unspecified)		250	420				190

Continued, values first:

IC50 [1] [nM]	EC50 (T47D [2]) [nM]	EC50 (HCT-116 [3]) [nM]	GI50 (HCT-116 [4]) [nM]	GI50 (T47D [5]) [nM]	GI50 (SNU-398 [6]) [nM]	EC50 (SNU-398 [7]) [nM]	SMILES
	3200	3000	4300	3300	1600	2200	CCOC(=O)C1=C(N)Oc2c(ccc3[nH]ccc23)C1c1cc(Br)c(OC)c(OC)c1 (stereo unspecified)
< 500	47	66	53	73	34	52	COc1cc(C2C(C#N)=COc3c2ccc2[nH]ccc32)cc(Br)c1OC (stereo unspecified)
	70	150				87	CCn1ccc2c3c(ccc21)C(c1cc(Br)c(OC)c(OC)c1)C(C#N)=CO3 (stereo unspecified)
	1400	660				1000	COC(=O)C1=C(N)Oc2c(ccc3[nH]ccc23)C1c1cc(Br)c(OC)c(OC)c1 (stereo unspecified)
